Key:
[1] = target: Voltage-dependent L-type calcium channel subunit alpha-1C (Oryctolagus cuniculus, UniProt P15381); assay: Antagonist activity at rabbit Cav1.2 expressed in HEK293 cells assessed as inhibition of voltage pulse-induced calcium current by FLIPR calcium 4 assay
Procedure, shortened: (§1)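 HEK293 lines stably expressing Cavβ3 and Cavα2δ-1 plus Cav1.2 α1C (rabbit) or Cav1.3 α1D (rat) were selected with zeocin/hygromycin. Calcium signals were read by FLIPR with Calcium 4 dye. IC50 came from 11-point dose-response curves. Signal percentage error (SD/mean) was 6.4% for Cav1.2 and 4.1% for Cav1.3 cells.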

[2] = target: Voltage-dependent L-type calcium channel subunit alpha-1D (Rattus norvegicus, UniProt P27732); assay: Antagonist activity at rat Cav1.3 expressed in HEK293 cells assessed as inhibition of voltage pulse-induced calcium current by FLIPR calcium 4 assay; procedure, shortened: as §1
Voltage-dependent L-type calcium channel subunit alpha-1D, sequence (P27732 whole entry): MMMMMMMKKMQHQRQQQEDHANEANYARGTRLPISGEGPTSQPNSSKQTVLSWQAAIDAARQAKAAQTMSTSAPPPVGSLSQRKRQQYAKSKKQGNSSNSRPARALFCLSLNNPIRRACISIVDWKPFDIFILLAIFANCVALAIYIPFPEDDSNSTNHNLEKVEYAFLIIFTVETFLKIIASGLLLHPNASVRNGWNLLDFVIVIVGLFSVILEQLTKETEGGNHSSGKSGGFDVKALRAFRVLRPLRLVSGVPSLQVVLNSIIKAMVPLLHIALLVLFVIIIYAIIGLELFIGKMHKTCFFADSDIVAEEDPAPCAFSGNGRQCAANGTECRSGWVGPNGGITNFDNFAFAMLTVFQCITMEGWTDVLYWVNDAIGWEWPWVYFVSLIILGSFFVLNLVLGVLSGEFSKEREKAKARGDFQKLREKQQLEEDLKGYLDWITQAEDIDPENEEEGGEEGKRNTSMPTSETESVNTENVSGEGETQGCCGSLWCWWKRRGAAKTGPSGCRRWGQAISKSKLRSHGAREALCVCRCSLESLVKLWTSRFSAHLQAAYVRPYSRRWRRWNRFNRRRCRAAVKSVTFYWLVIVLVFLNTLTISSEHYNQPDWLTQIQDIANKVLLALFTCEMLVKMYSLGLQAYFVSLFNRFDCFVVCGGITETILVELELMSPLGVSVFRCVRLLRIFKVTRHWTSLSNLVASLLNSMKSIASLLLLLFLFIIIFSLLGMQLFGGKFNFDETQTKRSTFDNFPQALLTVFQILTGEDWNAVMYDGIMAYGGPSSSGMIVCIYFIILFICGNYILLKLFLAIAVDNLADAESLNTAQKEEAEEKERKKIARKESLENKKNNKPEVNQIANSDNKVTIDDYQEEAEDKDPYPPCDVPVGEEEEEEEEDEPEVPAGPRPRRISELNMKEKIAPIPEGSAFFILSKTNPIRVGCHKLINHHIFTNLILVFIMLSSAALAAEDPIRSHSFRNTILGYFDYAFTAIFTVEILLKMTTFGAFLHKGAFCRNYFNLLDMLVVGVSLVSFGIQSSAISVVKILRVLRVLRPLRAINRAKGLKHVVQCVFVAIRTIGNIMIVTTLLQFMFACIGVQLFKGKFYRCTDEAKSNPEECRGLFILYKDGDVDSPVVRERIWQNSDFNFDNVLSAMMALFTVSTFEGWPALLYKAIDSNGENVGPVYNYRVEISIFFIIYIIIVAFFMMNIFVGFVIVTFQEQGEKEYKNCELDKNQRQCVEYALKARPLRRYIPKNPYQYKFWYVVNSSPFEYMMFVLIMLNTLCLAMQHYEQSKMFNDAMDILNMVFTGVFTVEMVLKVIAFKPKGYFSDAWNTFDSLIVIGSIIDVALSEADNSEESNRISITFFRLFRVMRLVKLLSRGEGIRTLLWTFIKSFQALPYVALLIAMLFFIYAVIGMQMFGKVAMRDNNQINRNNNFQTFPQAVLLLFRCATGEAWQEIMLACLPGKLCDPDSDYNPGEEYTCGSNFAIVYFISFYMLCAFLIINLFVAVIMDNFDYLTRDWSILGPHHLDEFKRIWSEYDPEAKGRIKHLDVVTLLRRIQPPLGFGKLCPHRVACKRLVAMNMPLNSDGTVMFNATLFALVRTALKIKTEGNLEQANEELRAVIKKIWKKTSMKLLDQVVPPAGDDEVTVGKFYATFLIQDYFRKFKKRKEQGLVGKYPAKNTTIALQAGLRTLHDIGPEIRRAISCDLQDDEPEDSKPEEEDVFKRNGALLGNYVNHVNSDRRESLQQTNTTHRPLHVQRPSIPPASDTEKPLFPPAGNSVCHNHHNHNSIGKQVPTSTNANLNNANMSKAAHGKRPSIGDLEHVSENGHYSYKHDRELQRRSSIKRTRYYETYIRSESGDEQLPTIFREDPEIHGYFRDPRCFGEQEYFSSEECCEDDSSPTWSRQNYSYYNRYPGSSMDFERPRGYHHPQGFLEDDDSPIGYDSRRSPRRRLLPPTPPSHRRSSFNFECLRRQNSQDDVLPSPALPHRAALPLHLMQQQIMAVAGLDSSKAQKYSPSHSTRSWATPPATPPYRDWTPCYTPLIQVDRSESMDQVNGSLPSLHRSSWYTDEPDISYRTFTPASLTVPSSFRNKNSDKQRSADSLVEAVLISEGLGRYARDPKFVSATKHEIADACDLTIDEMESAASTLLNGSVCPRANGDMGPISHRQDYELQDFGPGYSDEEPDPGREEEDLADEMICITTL

Voltage-dependent L-type calcium channel subunit alpha-1C, sequence (P15381 whole entry): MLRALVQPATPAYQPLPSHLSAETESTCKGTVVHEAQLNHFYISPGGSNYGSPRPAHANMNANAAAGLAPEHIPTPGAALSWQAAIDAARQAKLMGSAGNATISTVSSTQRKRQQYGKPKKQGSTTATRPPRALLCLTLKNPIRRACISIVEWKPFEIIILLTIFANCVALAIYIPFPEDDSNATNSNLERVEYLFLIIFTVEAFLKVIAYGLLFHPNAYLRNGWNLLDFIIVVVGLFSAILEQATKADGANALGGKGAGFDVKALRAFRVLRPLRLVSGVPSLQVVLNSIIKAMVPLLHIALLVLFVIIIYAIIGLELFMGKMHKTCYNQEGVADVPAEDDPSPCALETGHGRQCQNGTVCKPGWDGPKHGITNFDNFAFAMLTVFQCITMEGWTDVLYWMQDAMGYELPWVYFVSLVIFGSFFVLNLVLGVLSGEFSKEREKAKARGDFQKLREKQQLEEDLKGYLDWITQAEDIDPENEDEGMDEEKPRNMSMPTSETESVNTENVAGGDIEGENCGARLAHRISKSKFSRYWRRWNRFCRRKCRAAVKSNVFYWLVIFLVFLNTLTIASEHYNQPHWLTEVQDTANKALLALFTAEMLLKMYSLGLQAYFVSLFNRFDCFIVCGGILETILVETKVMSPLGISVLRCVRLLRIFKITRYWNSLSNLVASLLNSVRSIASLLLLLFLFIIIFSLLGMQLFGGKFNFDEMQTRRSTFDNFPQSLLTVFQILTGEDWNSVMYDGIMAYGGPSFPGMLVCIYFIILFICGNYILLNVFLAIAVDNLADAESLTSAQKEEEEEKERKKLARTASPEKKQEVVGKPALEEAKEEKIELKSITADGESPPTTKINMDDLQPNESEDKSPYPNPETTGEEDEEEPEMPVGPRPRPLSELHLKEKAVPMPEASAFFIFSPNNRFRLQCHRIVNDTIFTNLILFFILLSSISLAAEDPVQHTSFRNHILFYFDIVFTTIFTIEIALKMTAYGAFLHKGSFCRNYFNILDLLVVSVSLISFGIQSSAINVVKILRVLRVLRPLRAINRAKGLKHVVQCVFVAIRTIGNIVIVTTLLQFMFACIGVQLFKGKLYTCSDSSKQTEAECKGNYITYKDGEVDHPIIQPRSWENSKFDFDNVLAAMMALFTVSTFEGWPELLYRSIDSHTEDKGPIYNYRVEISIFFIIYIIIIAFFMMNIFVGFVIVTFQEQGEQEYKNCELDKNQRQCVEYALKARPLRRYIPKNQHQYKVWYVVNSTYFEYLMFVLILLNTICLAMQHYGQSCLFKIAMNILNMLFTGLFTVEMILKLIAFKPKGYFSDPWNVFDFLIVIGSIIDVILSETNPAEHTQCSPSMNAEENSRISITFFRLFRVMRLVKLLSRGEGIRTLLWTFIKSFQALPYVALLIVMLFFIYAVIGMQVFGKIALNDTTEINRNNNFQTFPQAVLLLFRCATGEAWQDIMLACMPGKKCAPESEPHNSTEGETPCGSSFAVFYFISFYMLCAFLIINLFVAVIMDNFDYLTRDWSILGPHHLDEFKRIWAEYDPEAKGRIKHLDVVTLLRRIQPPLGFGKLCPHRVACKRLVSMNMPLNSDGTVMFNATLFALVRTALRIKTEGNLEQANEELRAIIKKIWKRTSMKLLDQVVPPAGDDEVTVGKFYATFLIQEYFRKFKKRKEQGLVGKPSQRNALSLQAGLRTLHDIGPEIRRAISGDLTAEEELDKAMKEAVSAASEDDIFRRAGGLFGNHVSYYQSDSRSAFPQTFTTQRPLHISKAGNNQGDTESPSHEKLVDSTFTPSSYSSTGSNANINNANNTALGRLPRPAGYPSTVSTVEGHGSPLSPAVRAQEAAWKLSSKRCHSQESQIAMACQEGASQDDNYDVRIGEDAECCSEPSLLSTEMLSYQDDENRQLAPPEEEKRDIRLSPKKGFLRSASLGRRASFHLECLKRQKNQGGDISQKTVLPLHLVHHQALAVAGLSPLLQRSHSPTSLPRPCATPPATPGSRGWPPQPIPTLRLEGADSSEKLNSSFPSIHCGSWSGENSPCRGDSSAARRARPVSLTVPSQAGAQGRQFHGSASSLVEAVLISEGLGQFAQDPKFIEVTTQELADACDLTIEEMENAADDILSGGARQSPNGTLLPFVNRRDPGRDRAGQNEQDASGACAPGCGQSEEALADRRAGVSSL

Row | SMILES | IC50 [1] [nM] | IC50 [2] [nM]
1 | C=CCOC(=O)C1=C(C)N=C(C)C(C(=O)OCC)C1c1cccc([N+](=O)[O-])c1 (stereo not drawn) [3-allyl 5-ethyl 2,6-dimethyl-4-(3-nitrophenyl)-1,4-dihydropyridine-3,5-dicarboxylate] | 25 | 15
2 | COC(=O)C1C(C)=NC(C)=C(C(=O)OCc2ccccc2)C1c1cccc([N+](=O)[O-])c1 (stereo not drawn) [3-benzyl 5-methyl 2,6-dimethyl-4-(3-nitrophenyl)-1,4-dihydropyridine-3,5-dicarboxylate] | 25 | 15
3 | COC(=O)C1C(C)=NC(C)=C(C(=O)OC2C=CCCC2)C1c1cccc([N+](=O)[O-])c1 (stereo not drawn) [3-cyclohex-2-enyl 5-methyl 2,6-dimethyl-4-(3-nitrophenyl)-1,4-dihydropyridine-3,5-dicarboxylate] | 10 | 10
4 | C=C(C)C(=O)OCCOC(=O)C1=C(C)N=C(C)C(C(=O)OCC)C1c1cccc([N+](=O)[O-])c1 (stereo not drawn) [3-ethyl 5-(2-(methacryloyloxy)ethyl)2,6-dimethyl-4-(3-nitrophenyl)-1,4-dihydropyridine-3,5-dicarboxylate] | 10 | 10

Source: BindingDB's records for doi:10.1016/j.bmc.2010.03.038 (Northwestern University, 2010)
